For three proteins, Km and kcat/Km results are on record in ChEMBL document CHEMBL1667743, “Functional in vivo imaging of cysteine cathepsin activity in murine model of inflammation” (Bioorg Med Chem, 2011).

Substrate in series [1]: CCN(CC)c1ccc2nc3ccc(/N=N/c4ccc(N(C)CCCC(=O)NCCNC(=O)[C@H](CCNC(=O)CCCCCN5/C(=C\C=C\C=C\C=C\C6N(CC)c7ccc(S(=O)(=O)O)cc7C6(C)C)C(C)(C)c6cc(S(=O)(=O)[O-])ccc65)NC(=O)[C@H](CC5CCCCC5)NC(=O)N5CCOCC5)cc4)cc3[n+](-c3ccccc3)c2c1
The series can be described thus: (§1) Activity at recombinant cathepsin S. Summed up:
(§2)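 Active-site-titrated (E-64) recombinant human cathepsins B, L, S and in-house cathepsin K, 10 nM final in pH 6.5 acetate/HEPES buffer with 300 mM NaCl, 0.001% Pluronic and L-cysteine; DMSO-dissolved Cy7/BHQ-3 quenched substrate 0.8–40 µM final (DMSO ≤1%); fluorescence read at 25 °C (λex 710, λem 767 nm); steady-state data fitted by non-linear least squares to Michaelis–Menten with substrate inhibition.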

Substrate in series [2]: CC(C)(C)OC(=O)NCC[C@H](NC(=O)[C@H](CC1CCCCC1)NC(=O)N1CCOCC1)C(=O)NCCNC(=O)OCC1c2ccccc2-c2ccccc21
The description is as §1. In short, it runs like this:
as §2

Substrate in series [3]: CCN(CC)c1ccc2nc3ccc(/N=N/c4ccc(N(C)CCCC(=O)NCCNC(=O)[C@H](CCNC(=O)CCCCCN5/C(=C\C=C\C=C\C=C\C6N(CC)c7ccc(S(=O)(=O)O)cc7C6(C)C)C(C)(C)c6cc(S(=O)(=O)[O-])ccc65)NC(=O)[C@H](CC5CCCCC5)NC(=O)N5CCOCC5)cc4)cc3[n+](-c3ccccc3)c2c1
The series can be described thus: (§3) Ratio of Kcat/Km for recombinant cathepsin S. In short, it runs like this: as §2

Substrate in series [4]: CC(C)(C)OC(=O)NCC[C@H](NC(=O)[C@H](CC1CCCCC1)NC(=O)N1CCOCC1)C(=O)NCCNC(=O)OCC1c2ccccc2-c2ccccc21
The series is described as §3. In short, it runs like this:
as §2

Substrate in series [5]: CC(C)(C)OC(=O)NCC[C@H](NC(=O)[C@H](CC1CCCCC1)NC(=O)N1CCOCC1)C(=O)NCCNC(=O)OCC1c2ccccc2-c2ccccc21
The series can be described thus: Ratio of Kcat/Km for recombinant cathepsin K. In short, it runs like this: as §2

Substrate in series [6]: CC(C)(C)OC(=O)NCC[C@H](NC(=O)[C@H](CC1CCCCC1)NC(=O)N1CCOCC1)C(=O)NCCNC(=O)OCC1c2ccccc2-c2ccccc21
Briefly: Activity at recombinant cathepsin K. In short, it runs like this:
as §2

Substrate in series [7]: CCN(CC)c1ccc2nc3ccc(/N=N/c4ccc(N(C)CCCC(=O)NCCNC(=O)[C@H](CCNC(=O)CCCCCN5/C(=C\C=C\C=C\C=C\C6N(CC)c7ccc(S(=O)(=O)O)cc7C6(C)C)C(C)(C)c6cc(S(=O)(=O)[O-])ccc65)NC(=O)[C@H](CC5CCCCC5)NC(=O)N5CCOCC5)cc4)cc3[n+](-c3ccccc3)c2c1
Briefly: (§4) Activity at recombinant cathepsin L. In short, it runs like this: as §2

Substrate in series [8]: CC(C)(C)OC(=O)NCC[C@H](NC(=O)[C@H](CC1CCCCC1)NC(=O)N1CCOCC1)C(=O)NCCNC(=O)OCC1c2ccccc2-c2ccccc21
Described as §4. In short, it runs like this:
as §2

Substrate in series [9]: CCN(CC)c1ccc2nc3ccc(/N=N/c4ccc(N(C)CCCC(=O)NCCNC(=O)[C@H](CCNC(=O)CCCCCN5/C(=C\C=C\C=C\C=C\C6N(CC)c7ccc(S(=O)(=O)O)cc7C6(C)C)C(C)(C)c6cc(S(=O)(=O)[O-])ccc65)NC(=O)[C@H](CC5CCCCC5)NC(=O)N5CCOCC5)cc4)cc3[n+](-c3ccccc3)c2c1
The series can be described thus: (§5) Ratio of Kcat/Km for recombinant cathepsin L. In short, it runs like this: as §2

Substrate in series [10]: CC(C)(C)OC(=O)NCC[C@H](NC(=O)[C@H](CC1CCCCC1)NC(=O)N1CCOCC1)C(=O)NCCNC(=O)OCC1c2ccccc2-c2ccccc21
The series is described as §5. In short, it runs like this:
as §2

B1: Cathepsin S (Homo sapiens), P25774 (protein)
chain: MKRLVCVLLVCSSAVAQLHKDPTLDHHWHLWKKTYGKQYKEKNEEAVRRLIWEKNLKFVMLHNLEHSMGMHSYDLGMNHLGDMTSEEVMSLMSSLRVPSQWQRNITYKSNPNRILPDSVDWREKGCVTEVKYQGSCGACWAFSAVGALEAQLKLKTGKLVSLSAQNLVDCSTEKYGNKGCNGGFMTTAFQYIIDNKGIDSDASYPYKAMDQKCQYDSKYRAATCSKYTELPYGREDVLKEAVANKGPVSVGVDARHPSFFLYRSGVYYEPSCTQNVNHGVLVVGYGDLNGKEYWLVKNSWGHNFGEEGYIRMARNKGNHCGIASFPSYPEI
As a reminder, the Km is the substrate concentration at which the rate is half of its maximum. The kcat/Km is the turnover number divided by the Michaelis constant. As for B1, the Km was 25 µM in [1] and 1.3 µM in series [2]. Moreover, the kcat/Km amounted to 14200 M⁻¹ s⁻¹ in series [3] and 15100 M⁻¹ s⁻¹ in series [4].

B2: Cathepsin K (Homo sapiens), P43235 (protein)
chain: MWGLKVLLLPVVSFALYPEEILDTHWELWKKTHRKQYNNKVDEISRRLIWEKNLKYISIHNLEASLGVHTYELAMNHLGDMTSEEVVQKMTGLKVPLSHSRSNDTLYIPEWEGRAPDSVDYRKKGYVTPVKNQGQCGSCWAFSSVGALEGQLKKKTGKLLNLSPQNLVDCVSENDGCGGGYMTNAFQYVQKNRGIDSEDAYPYVGQEESCMYNPTGKAAKCRGYREIPEGNEKALKRAVARVGPVSVAIDASLTSFQFYSKGVYYDESCNSDNLNHAVLAVGYGIQKGNKHWIIKNSWGENWGNKGYILMARNKNNACGIANLASFPKM
On to B2, for which the kcat/Km in series [5] was determined as 187 M⁻¹ s⁻¹. Moreover, in series [6], the Km was determined as 89 µM.

B3: Procathepsin L (Homo sapiens), P07711 (protein)
chain: MNPTLILAAFCLGIASATLTFDHSLEAQWTKWKAMHNRLYGMNEEGWRRAVWEKNMKMIELHNQEYREGKHSFTMAMNAFGDMTSEEFRQVMNGFQNRKPRKGKVFQEPLFYEAPRSVDWREKGYVTPVKNQGQCGSCWAFSATGALEGQMFRKTGRLISLSEQNLVDCSGPQGNEGCNGGLMDYAFQYVQDNGGLDSEESYPYEATEESCKYNPKYSVANDTGFVDIPKQEKALMKAVATVGPISVAIDAGHESFLFYKEGIYFEPDCSSEDMDHGVLVVGYGFESTESDNNKYWLVKNSWGEEWGMGGYVKMAKDRRNHCGIASAASYPTV
Regarding B3, the Km in [7] was found to be 280 µM; in series [8] it was 840 µM. The values for the kcat/Km in series [9] and in series [10] were 187 M⁻¹ s⁻¹ and 7070 M⁻¹ s⁻¹, respectively.
